Results published in ChEMBL document CHEMBL1125251, “4'-Hydroxy-3-methoxyflavones with potent antipicornavirus activity” (J Med Chem, 1991).
Values after ≈ are worked out from the molar mass of the structure shown.

Assays:
Human rhinovirus sp. [1] = test: Antirhinovirus activity against rhinovirus serotype 63 which were grown on Ohio HeLa cells; type: functional
Enterovirus C [2] = test: Minimal dose which produces titer reduction at 10 ug/mL (mD RF10e3); type: functional
Human rhinovirus sp. [3] = test: Antirhinovirus activity against rhinovirus serotype 89 which were grown on Ohio HeLa cells; type: functional
Human rhinovirus sp. [4] = test: Antirhinovirus activity against rhinovirus serotype 29 which were grown on Ohio HeLa cells; type: functional
Human rhinovirus sp. [5] = test: Antirhinovirus activity against rhinovirus serotype 85 which were grown on Ohio HeLa cells; type: functional
Human rhinovirus sp. [6] = test: Minimum drug concentration at which 99% of the rhino virus is inhibited.; type: functional
Procedure, shortened: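 End-point titration with rhinovirus type 15 on human skin fibroblast monolayers. Cells were infected with serial 10-fold virus dilutions and allowed 1 h adsorption at 37 °C. Serial 2-fold compound dilutions were then added and plates incubated at 33 °C. CPE was read daily by light microscopy for at least 1 week, titres as TCD50/mL. ED99 = minimum concentration inhibiting 99% of virus.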

Enterovirus C [7] = test: Minimum drug concentration at which 99% of the polio virus is inhibited; type: functional
Procedure, shortened: (§1)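 Poliovirus type 1 Brunhilde 1A/S3 in Vero monolayers. Serial 10-fold virus dilutions adsorbed 1 h at 37 °C, then serial 2-fold compound dilutions were added. Incubated at 37 °C and scored for CPE by light microscopy, with a 3-day readout. Titer reduction is control/treated TCD50/mL. ED99 is the minimum concentration inhibiting 99% of virus. Virus, cell and compound controls were included.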

Rattus norvegicus [8] = species on record: Rattus norvegicus; test: Mutagenicity evaluated by calculating number of revertants using Salmonella Typhimurium strain TA 100 (2.5 mg/plate) without S9 mix from rat liver; type: functional
Procedure, shortened: (§2)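 Ames plate incorporation assay with Salmonella typhimurium TA 98 or TA 100, with or without rat liver S9 (20 µL S9 per plate). S9 came from male Wistar rats induced with phenobarbital (0.1% in drinking water) plus β-naphthoflavone (80 mg/kg ip on day 5 in corn oil), fasted 24 h and killed on day 7. Revertants per plate counted on duplicate plates per dose.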

Human rhinovirus sp. [9] = test: Antirhinovirus activity against rhinovirus serotype 39 which were grown on Ohio HeLa cells; type: functional
Rattus norvegicus [10] = species on record: Rattus norvegicus; test: Compound was evaluated for the mutagenicity by calculating number of revertants using Salmonella Typhimurium strain TA 98 (2.5 mg/plate) with S9 mix from rat liver; type: functional; procedure, shortened: as §2
[11] = Therapeutic Index measured as the ratio of CyD50(polio) / ED99(polio) values; type: organism-based; conditions: enterovirus c; read-out: Therapeutic index 99
Procedure, shortened: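 TI99 = CyD50/ED99 for poliovirus. ED99 came from end-point titration in Vero cells at 37 °C over 3 days. CyD50 came from Vero cell growth: 10⁶ cells were given serial 2-fold compound dilutions in quadruplicate for 6 days at 37 °C, then trypsinized, counted and reseeded, repeated five times. Generation time was calculated per concentration.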

Human rhinovirus sp. [12] = test: Antirhinovirus activity against rhinovirus serotype 41 which were grown on Ohio HeLa cells; type: functional
Human rhinovirus sp. [13] = test: Antirhinovirus activity against rhinovirus serotype 9 which were grown on Ohio HeLa cells; type: functional
[14] = Therapeutic Index measured as the ratio of CyD50 (rhino) / ED99 (rhino) values.; conditions: read-out: Therapeutic index 99
Procedure, shortened: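 TI99 = CyD50/ED99 for rhinovirus 15. ED99 came from end-point titration in human skin fibroblasts at 33 °C over 7 days. CyD50 came from fibroblast growth: 10⁶ cells were given serial 2-fold compound dilutions in quadruplicate for 6 days at 37 °C, then counted and reseeded, repeated five times. Generation time was calculated per concentration.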

Human rhinovirus sp. [15] = test: Antirhinovirus activity against rhinovirus serotype 15 which were grown on Ohio HeLa cells; type: functional
Human rhinovirus sp. [16] = test: Antirhinovirus activity against rhinovirus serotype 14 which were grown on Ohio HeLa cells; type: functional
Human rhinovirus sp. [17] = test: Cytotoxic dose at which 50% growth of normal cells is inhibited against rhino virus infection.; type: functional
Procedure, shortened: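 Human skin fibroblasts, 10⁶ cells per flask, given serial 2-fold dilutions in quadruplicate in M-199 with 6% newborn calf serum and held 6 days at 37 °C. Cells were trypsinized, counted in a chamber and reseeded with compound over five repeat cycles. CyD50 = lowest concentration at least doubling cell generation time relative to untreated control.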

Rattus norvegicus [18] = species on record: Rattus norvegicus; test: Mutagenicity evaluated by calculating number of revertants using Salmonella Typhimurium strain TA 100 (2.5 mg/plate) with S9 mix from rat liver; type: functional; procedure, shortened: as §2
Human rhinovirus sp. [19] = test: Antirhinovirus activity against rhinovirus serotype 59 which were grown on Ohio HeLa cells; type: functional
Human rhinovirus sp. [20] = test: Antirhinovirus activity against rhinovirus serotype 2 which were grown on Ohio HeLa cells; type: functional
Rattus norvegicus [21] = species on record: Rattus norvegicus; test: Mutagenicity evaluated by calculating number of revertants using Salmonella Typhimurium strain TA 100 (0.25 mg/plate) with S9 mix from rat liver; type: functional; procedure, shortened: as §2
Rattus norvegicus [22] = species on record: Rattus norvegicus; test: Mutagenicity evaluated by calculating number of revertants using Salmonella Typhimurium strain TA 98 (2.5 mg/plate) without S9 mix from rat liver according to the plate incorporation assay.; type: functional; procedure, shortened: as §2
[23] = Cytotoxic dose at which 50% growth of normal cells is inhibited; type: cell-based; conditions: chlorocebus sabaeus, Vero cells; read-out: CyD50
Procedure, shortened: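 Cell-growth cytotoxicity in Vero cells or human skin fibroblasts. Serial 2-fold dilutions in M-199 with 6% newborn calf serum were added in quadruplicate to 10⁶ cells and held 6 days at 37 °C. Cells were trypsinized, counted and reseeded with compound, repeated five times. Generation time was calculated per concentration. CyD50 = lowest concentration at least doubling generation time versus untreated cells.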

Enterovirus C [24] = test: The ratio of the poliovirus viral titer of the virus control (reduction factor) to the viral titer in the presence of the maximal non-toxic dose (RF MNTD); type: functional; procedure, shortened: as §1
Rattus norvegicus [25] = species on record: Rattus norvegicus; test: Mutagenicity evaluated by calculating number of revertants using Salmonella Typhimurium strain TA 98 (0.25 mg/plate) without S9 mix from rat liver; type: functional
Procedure, shortened: (§3)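 Ames plate incorporation assay with Salmonella typhimurium TA98 or TA100, without S9, at 0.25 mg/plate. Revertants per plate were counted on duplicate plates per dose. Quercetin was the standard mutagen.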

Rattus norvegicus [26] = species on record: Rattus norvegicus; test: Compound was evaluated for the mutagenicity by calculating number of revertants using Salmonella Typhimurium strain TA 98 (0.25 mg/plate) with S9 mix from rat liver; type: functional; procedure, shortened: as §2
Enterovirus C [27] = test: Maximal non-toxic dose (MNTD) that shows antiviral activity.; type: functional
Procedure, shortened: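 End-point titration. Poliovirus type 1 Brunhilde was run in Vero cells at 37 °C with a 3-day read. Rhinovirus 15 was run in human skin fibroblasts at 33 °C with a 7-day read. Monolayers got serial 10-fold virus dilutions and adsorbed 1 h at 37 °C, then serial 2-fold compound dilutions (DMSO stock in maintenance medium). CPE was read by light microscopy. RF = control titer (TCD50/mL) / titer at maximal nontoxic dose.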

Rattus norvegicus [28] = species on record: Rattus norvegicus; test: Mutagenicity evaluated by calculating number of revertants using Salmonella Typhimurium strain TA 100 (0.25 mg/plate) without S9 mix from rat liver according to the plate incorporation assay.; type: functional; procedure, shortened: as §3

COc1c(-c2ccc(O)cc2)oc2cc(O)c(C)c(C)c2c1=O
MIC50 (Human rhinovirus sp. [1]): 0.074 µg/mL (≈ 0.237 µM) | Minimal dose (Enterovirus C [2]): <2.5 µg/mL | MIC50 (Human rhinovirus sp. [3]): 0.5 µg/mL (≈ 1.6 µM) | MIC50 (Human rhinovirus sp. [4]): 0.078 µg/mL (≈ 0.25 µM) | MIC50 (Human rhinovirus sp. [5]): 0.076 µg/mL (≈ 0.243 µM) | ED99 (Human rhinovirus sp. [6]): 0.5 µg/mL | ED99 (Enterovirus C [7]): 0.1 µg/mL | Revertants/plate (Rattus norvegicus [8]): 85 | MIC50 (Human rhinovirus sp. [9]): 0.088 µg/mL (≈ 0.282 µM) | Revertants/plate (Rattus norvegicus [10]): 9 | selectivity ratio [11]: > 1000 | MIC50 (Human rhinovirus sp. [12]): 0.088 µg/mL (≈ 0.282 µM) | MIC50 (Human rhinovirus sp. [13]): 0.156 µg/mL (≈ 0.499 µM) | selectivity ratio [14]: > 200 | MIC50 (Human rhinovirus sp. [15]): 0.088 µg/mL (≈ 0.282 µM) | MIC50 (Human rhinovirus sp. [16]): 0.072 µg/mL (≈ 0.231 µM) | CyD50 (Human rhinovirus sp. [17]): 100 µg/mL | Revertants/plate (Rattus norvegicus [18]): 94 | MIC50 (Human rhinovirus sp. [19]): 0.016 µg/mL (≈ 0.0512 µM) | MIC50 (Human rhinovirus sp. [20]): 0.044 µg/mL (≈ 0.141 µM) | Revertants/plate (Rattus norvegicus [21]): 103 | Revertants/plate (Rattus norvegicus [22]): 10 | CC50 [23]: > 100 µg/mL | Reduction factor (Enterovirus C [24]): 1000000 | Revertants/plate (Rattus norvegicus [25]): 12 | Revertants/plate (Rattus norvegicus [26]): 20 | Max non-toxic dose (Enterovirus C [27]): >100 µg/mL | Revertants/plate (Rattus norvegicus [28]): 110
